In ChEMBL document CHEMBL3352303, “Characterization of TRIF selectivity in the AGP class of lipid A mimetics: role of secondary lipid chains” (Bioorg Med Chem Lett, 2015) one finds Activity data, which are given here for 11 molecules.

This series has as its target Toll-like receptor 4/MD-2 (Homo sapiens, UniProt O00206+Q9Y6Y9). Description: Activation of TLR4/MD2 (unknown origin) expressed in HEK293 cells co-expressing CD14 assessed as induction of MyD88-dependent NF-kappaB activity after 24 hrs by NF-kappaB SEAP reporter gene assay. Particulars: hek293, 24 h. The series is classed as cell-based. In a few lines: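 HEK293 cells stably transfected with human TLR4, MD-2, CD14 and an NF-κB-inducible promoter driving secreted embryonic alkaline phosphatase (SEAP). Compounds formulated at 2 mg/mL in 2% aq. glycerol (stock), applied as a dose response for 24 h. Read-out was relative SEAP activity in cell culture supernatants.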
A general note: A reporter such as luciferase makes a cellular process visible.

Sequence of Toll-like receptor 4/MD-2 (O00206 whole entry): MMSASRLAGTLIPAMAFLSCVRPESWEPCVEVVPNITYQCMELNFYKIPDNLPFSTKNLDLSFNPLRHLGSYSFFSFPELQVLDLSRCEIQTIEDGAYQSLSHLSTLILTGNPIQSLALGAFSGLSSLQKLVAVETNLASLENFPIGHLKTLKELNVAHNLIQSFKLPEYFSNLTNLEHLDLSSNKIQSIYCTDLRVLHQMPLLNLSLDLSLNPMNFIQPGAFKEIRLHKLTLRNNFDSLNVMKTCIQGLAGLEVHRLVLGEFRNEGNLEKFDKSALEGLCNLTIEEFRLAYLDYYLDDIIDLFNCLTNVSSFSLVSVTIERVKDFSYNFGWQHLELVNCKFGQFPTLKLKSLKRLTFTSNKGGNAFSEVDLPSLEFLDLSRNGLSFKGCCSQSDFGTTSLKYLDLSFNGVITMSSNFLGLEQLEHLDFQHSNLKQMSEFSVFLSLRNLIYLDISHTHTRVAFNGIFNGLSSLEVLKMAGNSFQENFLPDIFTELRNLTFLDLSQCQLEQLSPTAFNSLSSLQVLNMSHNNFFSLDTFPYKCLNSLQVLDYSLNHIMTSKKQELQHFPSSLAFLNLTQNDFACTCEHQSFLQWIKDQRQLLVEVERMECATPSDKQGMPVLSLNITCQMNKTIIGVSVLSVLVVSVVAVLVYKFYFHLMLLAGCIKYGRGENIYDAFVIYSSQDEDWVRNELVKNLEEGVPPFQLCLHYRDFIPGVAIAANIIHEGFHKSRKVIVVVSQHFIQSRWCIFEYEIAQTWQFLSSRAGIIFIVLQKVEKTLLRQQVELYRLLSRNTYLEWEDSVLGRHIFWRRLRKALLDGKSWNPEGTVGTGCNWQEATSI
Sequence of Toll-like receptor 4/MD-2 (Q9Y6Y9 whole entry): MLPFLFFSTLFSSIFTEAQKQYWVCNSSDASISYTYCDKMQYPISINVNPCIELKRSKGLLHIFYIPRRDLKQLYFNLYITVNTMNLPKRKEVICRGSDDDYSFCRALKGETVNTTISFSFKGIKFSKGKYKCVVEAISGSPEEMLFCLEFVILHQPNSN

Take `CCCCCCCCCCC[C@H](CC(=O)N[C@H]1[C@H](OC[C@@H](NC(=O)C[C@@H](CCCCCCCCCCC)OC(=O)CCCCCCCCC)C(=O)O)O[C@H](CO)[C@@H](OP(=O)(O)O)[C@@H]1OC(=O)C[C@@H](CCCCCCCCCCC)OCCCCCCCCCC)OCCCCCCCCCC`: the Activity entry is “Toxic”. Then `CCCCCCCCCCC[C@H](CC(=O)N[C@H]1[C@H](OC[C@@H](NC(=O)C[C@@H](CCCCCCCCCCC)OCCCCCCCCCC)C(=O)O)O[C@H](CO)[C@@H](OP(=O)(O)O)[C@@H]1OC(=O)C[C@@H](CCCCCCCCCCC)OC(=O)CCCCCCCCC)OCCCCCCCCCC`, with “Non-toxic”; and `CCCCCCCCCCC[C@H](CC(=O)N[C@H](CO[C@@H]1O[C@H](CO)[C@@H](OP(=O)(O)O)[C@H](OC(=O)C[C@@H](CCCCCCCCCCC)OC(=O)CCCCCCCCC)[C@H]1NC(=O)C[C@@H](CCCCCCCCCCC)OC(=O)CCCCCCCCC)C(=O)O)OCCCCCCCCCC`, with “Non-toxic”; and `CCCCCCCCCCC[C@H](CC(=O)N[C@H]1[C@H](OC[C@H](NC(=O)C[C@@H](CCCCCCCCCCC)OC(=O)CCCCCCCCC)C(=O)O)O[C@H](CO)[C@@H](OP(=O)(O)O)[C@@H]1OC(=O)C[C@@H](CCCCCCCCCCC)OC(=O)CCCCCCCCC)OC(=O)CCCCCCCCC`, with “Toxic”. In the case of `CCCCCCCCCCC[C@H](CC(=O)N[C@H]1[C@H](OC[C@@H](NC(=O)C[C@@H](CCCCCCCCCCC)OCCCCCCCCCC)C(=O)O)O[C@H](CO)[C@@H](OP(=O)(O)O)[C@@H]1OC(=O)C[C@@H](CCCCCCCCCCC)OCCCCCCCCCC)OCCCCCCCCCC`, the Activity result is reported as “Non-toxic”. Turning to `CCCCCCCCCCC[C@H](CC(=O)N[C@H](CO[C@@H]1O[C@H](CO)[C@@H](OP(=O)(O)O)[C@H](OC(=O)C[C@@H](CCCCCCCCCCC)OCCCCCCCCCC)[C@H]1NC(=O)C[C@@H](CCCCCCCCCCC)OC(=O)CCCCCCCCC)C(=O)O)OCCCCCCCCCC`, the Activity result is listed as “Toxic”. For the molecule `CCCCCCCCCCC[C@H](CC(=O)N[C@H]1[C@H](OC[C@@H](NC(=O)C[C@@H](CCCCCCCCCCC)OC(=O)CCCCCCCCC)C(=O)O)O[C@H](CO)[C@@H](OP(=O)(O)O)[C@@H]1OC(=O)C[C@@H](CCCCCCCCCCC)OC(=O)CCCCCCCCC)OC(=O)CCCCCCCCC`, the Activity entry is reported as “Toxic”. For `CCCCCCCCCCC[C@H](CC(=O)N[C@H]1[C@H](OC[C@@H](NC(=O)C[C@@H](CCCCCCCCCCC)OC(=O)CCCCCCCCC)C(=O)O)O[C@H](CO)[C@@H](OP(=O)(O)O)[C@@H]1OC(=O)C[C@@H](CCCCCCCCCCC)OC(=O)CCCCCCCCC)OCCCCCCCCCC`, the Activity result was “Non-toxic”. For `CCCCCCCCCCCCCC(=O)O[C@H](CCCCCCCCCCC)CC(=O)N[C@H]1[C@H](OC[C@H](NC(=O)C[C@@H](CCCCCCCCCCC)OC(=O)CCCCCCCCCCCCC)C(=O)O)O[C@H](CO)[C@@H](OP(=O)(O)O)[C@@H]1OC(=O)C[C@@H](CCCCCCCCCCC)OC(=O)CCCCCCCCCCCCC`, the Activity result was “Non-toxic”. Turning to `CCCCCCCCCCC[C@H](CC(=O)O[C@@H]1[C@@H](NC(=O)C[C@@H](CCCCCCCCCCC)OC(=O)CCCCCCCCC)[C@H](OC[C@@H](NC(=O)C[C@@H](CCCCCCCCCCC)OC(=O)CCCCCCCCC)C(=O)O)O[C@H](CO)[C@H]1OP(=O)(O)O)OCCCCCCCCCC`, the Activity entry is “Toxic”.

For the molecule `CCCCCCCCCCC[C@H](CC(=O)N[C@H]1[C@H](OC[C@H](NC(=O)C[C@@H](CCCCCCCCCCC)OCCCCCCCCCC)C(=O)O)O[C@H](CO)[C@@H](OP(=O)(O)O)[C@@H]1OC(=O)C[C@@H](CCCCCCCCCCC)OCCCCCCCCCC)OCCCCCCCCCC`, the Activity result is “Toxic”.
